Data from ChEMBL document CHEMBL3421574, “Discovery of Potent Inhibitors of Schistosoma mansoni NAD⁺ Catabolizing Enzyme” (J Med Chem, 2015).
The source made the active and inactive calls. The calls are words filed in the database; no cut-off is given here.

Tests used:
[1] = Inhibition of recombinant Schistosoma mansoni NACE using 1, N6-etheno NAD+ as substrate by fluorometric analysis
Method in brief: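 Continuous fluorometric read of recombinant SmNACE turning over ε-NAD+ to ε-ADP-ribose (ex 310 nm, em 410 nm), at 37 °C in 10 mM potassium phosphate pH 7.4 with 0.05% (w/v) emulphogen. Initial rates are taken at 6 inhibitor concentrations. IC50 comes from non-linear regression of residual activity against log[inhibitor]. Values are means of three independent determinations.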

[2] = biological target: T1, ADP-ribosyl cyclase/cyclic ADP-ribose hydrolase 1 (Homo sapiens, UniProt P28907); experiment: Inhibition of human CD38 by HPLC analysis
T1 sequence (P28907 whole entry): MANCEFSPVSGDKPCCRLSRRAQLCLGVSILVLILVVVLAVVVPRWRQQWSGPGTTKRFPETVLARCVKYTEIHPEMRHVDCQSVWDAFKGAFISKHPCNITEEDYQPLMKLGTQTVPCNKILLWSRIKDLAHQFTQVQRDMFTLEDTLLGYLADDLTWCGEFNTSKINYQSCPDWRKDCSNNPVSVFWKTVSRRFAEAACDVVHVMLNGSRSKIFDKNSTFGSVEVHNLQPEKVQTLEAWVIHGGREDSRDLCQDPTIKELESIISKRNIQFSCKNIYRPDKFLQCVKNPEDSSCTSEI

[3] = biological target: ADP-ribosyl cyclase/cyclic ADP-ribose hydrolase 1 (Homo sapiens) (UniProt P28907); experiment: Inhibition of human CD38 at 100 uM by HPLC analysis relative to control
Method in brief: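 Human CD38 with inhibitor at 100 µM, given as percent inhibition. Enzyme activity is measured by HPLC at 20 µM NAD+: isocratic C18 separation (10 mM ammonium phosphate pH 5.5, 1.2% (v/v) acetonitrile, 1 mL/min) with detection at 260 nm, plus radiodetection when [14C]NAD+ is added.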

Schistosoma mansoni [4] = experiment: Inhibition of recombinant Schistosoma mansoni NACE using 1, N6-etheno NAD+ as substrate at 100 uM by fluorometric analysis relative to control
Method in brief: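 Single-point screen at 100 µM inhibitor against recombinant SmNACE with ε-NAD+ substrate. Initial-rate fluorescence of ε-ADP-ribose is read (ex 310 nm, em 410 nm) at 37 °C in 10 mM potassium phosphate pH 7.4 with 0.05% (w/v) emulphogen, and expressed as percent inhibition.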

Schistosoma mansoni [5] = experiment: Competitive inhibition of recombinant Schistosoma mansoni NACE by Dixon plot analysis in presence of 1, N6-etheno NAD+
Method in brief: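 Recombinant SmNACE with ε-NAD+ in 10 mM potassium phosphate pH 7.4, 0.05% (w/v) emulphogen, 37 °C. Initial rates are followed fluorometrically as ε-ADP-ribose appears (ex 310 nm, em 410 nm). Three fixed inhibitor concentrations are each combined with ε-NAD+ at 20, 50 and 100 µM, and 1/v is plotted against [I] (Dixon) to assign the inhibition type.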

[6] = Selectivity ratio of IC50 for human CD38 to IC50 for recombinant Schistosoma mansoni NACE
Schistosoma mansoni [7] = experiment: Inhibition of recombinant Schistosoma mansoni NACE using NAD+ as substrate at 100 uM by HPLC analysis relative to control
Method in brief: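 HPLC assay for recombinant SmNACE at 20 µM NAD+ substrate, used where compounds fluoresce on their own. Inhibitor is tested at 100 µM. Products are separated isocratically on a C18 column (10 mM ammonium phosphate pH 5.5, 1.2% (v/v) acetonitrile, 1 mL/min) and detected at 260 nm. In some runs [adenosine-U-14C]NAD+ is added with radiodetection.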

| IC50 ([1]; read-out: IC50) | inhibition [3] | SMILES | further results |
| --- | --- | --- | --- |
| 80 µM |  | COc1cc(/C=N\NC(=O)c2ccoc2C)ccc1O | IC50 [2]: 103 µM |
| 11.6 µM | 0% | COc1ccccc1CNNC(=O)c1ccoc1C |  |
|  | 0% | Cc1occc1-c1nnc(-c2ccccc2O)o1 | inhibition (Schistosoma mansoni [4]): 0% |
|  |  | Cc1cccc(C(=O)NNC(=O)c2ccoc2C)c1O | IC50 [1]: ND(Insoluble) |
| 0.036 µM | 27.2% | Cc1occc1C(=O)N/N=C\c1cccc(F)c1O | IC50 [2]: 26 µM; Inhibition type (Dixon plot) (Schistosoma mansoni [5]): Active |
|  | 0% | Cc1occc1-c1nnc(-c2cc(Cl)ccc2O)o1 | inhibition (Schistosoma mansoni [4]): 0% |
| 0.25 µM | 27.6% | Cc1occc1C(=O)NNC(=O)c1ccccc1O | IC50 [2]: 120 µM |
| 0.039 µM | 6.7% | Cc1occc1C(=O)NNC(=O)c1cc(Cl)ccc1O | Ratio IC50 [6]: > 1000; Inhibition type (Dixon plot) (Schistosoma mansoni [5]): Active |
| 67 µM | 0% | COc1ccccc1/C=N\NC(=O)c1ccoc1C |  |
| 59 µM | 0% | Cc1cccc(/C=N\NC(=O)c2ccoc2C)c1O |  |
| 330 µM |  | Cc1occc1C(=O)N/N=C\c1ccccc1 | IC50 [2]: 296 µM |
| 513 µM |  | COc1ccccc1/C=N\N(C)C(=O)c1ccoc1C |  |
| 0.19 µM | 0% | COc1cc(O)c(/C=N\NC(=O)c2ccoc2C)c(OC)c1 |  |
| 0.13 µM | 20% | Cc1occc1C(=O)N/N=C\c1ccccc1O | IC50 [2]: 430 µM; Ratio IC50 [6]: > 1000; Inhibition type (Dixon plot) (Schistosoma mansoni [5]): Active |
| 0.033 µM | 0% | Cc1occc1C(=O)N/N=C\c1cc(Cl)ccc1O | Ratio IC50 [6]: > 1000 |
| 131 µM |  | Cc1occc1C(=O)NCCc1ccccc1O |  |
| 8.7 µM | 0% | Cc1occc1C(=O)N/N=C\c1cccc(O)c1O |  |
| 88 µM |  | Cc1occc1C(=O)N/N=C\c1ccc(O)c(O)c1 | IC50 [2]: 109 µM; Inhibition type (Dixon plot) (Schistosoma mansoni [5]): Active |
|  |  | C/C(=N/NC(=O)c1ccoc1C)c1ccccc1O | IC50 [1]: ND(Insoluble) |
|  |  | Cc1occc1C(=O)N(C)/N=C\c1ccccc1O | IC50 [1]: ND(Insoluble) |
| 0.077 µM | 0% | Cc1occc1C(=O)N/N=C\c1c(O)cc(Cl)cc1Cl | Ratio IC50 [6]: > 1000 |
|  | 0% | COc1ccc(-c2nnc(-c3ccoc3C)o2)c(O)c1 | inhibition (Schistosoma mansoni [4]): 0% |
| 0.045 µM | 0% | COc1ccc(O)c(/C=N\NC(=O)c2ccoc2C)c1 | Ratio IC50 [6]: > 1000 |
|  |  | COc1ccccc1CCNC(=O)c1ccoc1C | inhibition (Schistosoma mansoni [4]): 0% |
|  |  | O=C1c2c(O)cc(O)cc2OC(c2ccc(O)c(O)c2)C1O (racemic) | inhibition (Schistosoma mansoni [4]): > 40%; inhibition (Schistosoma mansoni [7]): > 40% |
| 0.074 µM | 6.7% | COc1ccc(C(=O)NNC(=O)c2ccoc2C)c(O)c1 | Ratio IC50 [6]: > 1000; Inhibition type (Dixon plot) (Schistosoma mansoni [5]): Active |
| 0.032 µM | 0% | COc1ccc(/C=N\NC(=O)c2ccoc2C)c(O)c1 | Ratio IC50 [6]: > 1000 |
| 12.3 µM | 0% | Cc1occc1C(=O)NNCc1ccccc1O |  |
| 0.15 µM | 66.7% | Cc1occc1C(=O)N/N=C\c1cccc(Cl)c1O | IC50 [2]: 14 µM |
| 105 µM |  | Cc1occc1C(=O)N/N=C\c1cccc(C(C)(C)C)c1O |  |
